This is an account of results in ChEMBL document CHEMBL1221258, “Biaryl substituted hydantoin compounds as TACE inhibitors” (Bioorg Med Chem Lett, 2010).

One may read the Ki as a measure of affinity in units of concentration, obtained from inhibition or displacement. The term AUC denotes concentration integrated over time. A lower AUC goes with low exposure. One may read the bioavailability as the share of a dose that reaches the circulation, judged against a reference dose that is usually intravenous. Low readings indicate poor availability, high ones good availability. Usually Tmax stands for the time from dosing to the highest level. By Cmax is commonly meant the maximum level reached in the sampled fluid or tissue. For orientation: Vdss means a proportionality between amount in the body and measured concentration, not a real space.

For data set [1], the target named is Disintegrin and metalloproteinase domain-containing protein 17 (Homo sapiens, UniProt P78536). Kind of data set: Inhibition of TACE assessed as inhibition of pro-TNFalpha peptide cleavage.
Chain of Disintegrin and metalloproteinase domain-containing protein 17 (P78536 whole entry, the tested form may be a part): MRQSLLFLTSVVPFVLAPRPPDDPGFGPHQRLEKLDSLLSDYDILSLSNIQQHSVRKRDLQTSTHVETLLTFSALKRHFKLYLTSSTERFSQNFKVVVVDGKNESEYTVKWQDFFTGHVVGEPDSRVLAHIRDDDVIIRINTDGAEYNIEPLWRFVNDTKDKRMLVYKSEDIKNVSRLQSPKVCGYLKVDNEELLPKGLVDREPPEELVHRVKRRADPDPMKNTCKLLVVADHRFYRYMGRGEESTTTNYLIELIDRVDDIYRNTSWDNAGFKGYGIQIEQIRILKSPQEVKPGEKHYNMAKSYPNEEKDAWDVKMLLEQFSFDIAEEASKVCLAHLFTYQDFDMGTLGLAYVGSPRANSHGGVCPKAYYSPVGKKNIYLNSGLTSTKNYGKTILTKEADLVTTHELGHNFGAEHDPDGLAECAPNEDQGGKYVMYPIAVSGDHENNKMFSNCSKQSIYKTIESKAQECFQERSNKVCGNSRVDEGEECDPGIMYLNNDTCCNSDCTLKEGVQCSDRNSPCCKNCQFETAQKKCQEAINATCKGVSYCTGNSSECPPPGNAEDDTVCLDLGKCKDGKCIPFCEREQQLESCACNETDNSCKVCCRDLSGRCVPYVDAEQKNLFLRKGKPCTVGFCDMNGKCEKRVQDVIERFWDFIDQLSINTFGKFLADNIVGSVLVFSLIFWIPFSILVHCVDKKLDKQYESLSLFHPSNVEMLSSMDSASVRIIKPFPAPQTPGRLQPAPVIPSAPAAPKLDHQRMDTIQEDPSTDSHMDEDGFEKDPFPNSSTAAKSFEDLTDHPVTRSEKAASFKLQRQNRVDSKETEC
The subject of data set [2] is Rattus norvegicus. Kind of data set: AUC in rat at 3 mg/kg, iv. To be noted: in vivo. The format is ADME, organism-based, Plasma. Details: dose 3 mg/kg, route intravenous.
Data set [3] deals with Rattus norvegicus. The data set can be described thus: Half life in rat at 3 mg/kg, iv. Details: dose 3 mg/kg, route intravenous. Format: ADME, organism-based. To be noted: in vivo. Put shortly: (§1)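 Rats were dosed separately at 3 mg/kg iv and 10 mg/kg po. Reported parameters were AUC (µM h), T1/2 (h), Cl (L/h/kg) and Vss (L/kg) after iv dosing, and AUC, Cmax (µM), Tmax (h) and F% after oral dosing.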

Data set [4] concerns Rattus norvegicus. Kind of data set: Clearance in rat at 3 mg/kg, iv. Format: ADME, organism-based. On the set-up: dose 3 mg/kg, route intravenous. The settings on record: in vivo. In short, it runs like this: as §1
A short description of data set [5]: Oral bioavailability in rat at 10 mg/kg. Format: ADME, organism-based. The settings on record: in vivo. In short, it runs like this:
as §1

The target in data set [6] is Stromelysin-1 (Homo sapiens) (UniProt P08254). Kind of data set: Inhibition of MMP3.
Chain of Stromelysin-1 (Homo sapiens) (P08254 100-477 limits assumed): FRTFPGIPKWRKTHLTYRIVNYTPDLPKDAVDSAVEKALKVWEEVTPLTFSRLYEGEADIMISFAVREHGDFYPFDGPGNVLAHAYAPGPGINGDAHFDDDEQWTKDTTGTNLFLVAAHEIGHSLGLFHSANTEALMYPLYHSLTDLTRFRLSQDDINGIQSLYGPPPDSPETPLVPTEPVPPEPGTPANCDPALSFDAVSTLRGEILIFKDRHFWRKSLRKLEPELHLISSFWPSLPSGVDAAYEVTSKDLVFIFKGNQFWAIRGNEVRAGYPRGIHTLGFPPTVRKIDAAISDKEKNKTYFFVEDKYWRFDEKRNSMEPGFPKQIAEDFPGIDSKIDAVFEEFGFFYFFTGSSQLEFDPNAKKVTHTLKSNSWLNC
Data set [7] concerns the target Matrix metalloproteinase-9 (Homo sapiens) (UniProt P14780). Kind of data set: Inhibition of MMP9.
In data set [8] the target is Collagenase 3 (Homo sapiens) (UniProt P45452). Kind of data set: Inhibition of MMP13.
A short description of data set [9]: Tmax in rat at 10 mg/kg, po. Format: ADME, organism-based. On the set-up: dose 10 mg/kg, route oral. To be noted: in vivo. In short, it runs like this:
as §1

The target in data set [10] is Matrix metalloproteinase-14 (Homo sapiens) (UniProt P50281). The data set can be described thus: Inhibition of MMP14.
Data set [11] can be described thus: AUC in rat at 10 mg/kg, po. The format is ADME, organism-based. On the set-up: dose 10 mg/kg, route oral. The settings on record: plasma.
Data set [12] addresses T1, Interstitial collagenase (Homo sapiens) (UniProt P03956).
T1 sequence (whole entry): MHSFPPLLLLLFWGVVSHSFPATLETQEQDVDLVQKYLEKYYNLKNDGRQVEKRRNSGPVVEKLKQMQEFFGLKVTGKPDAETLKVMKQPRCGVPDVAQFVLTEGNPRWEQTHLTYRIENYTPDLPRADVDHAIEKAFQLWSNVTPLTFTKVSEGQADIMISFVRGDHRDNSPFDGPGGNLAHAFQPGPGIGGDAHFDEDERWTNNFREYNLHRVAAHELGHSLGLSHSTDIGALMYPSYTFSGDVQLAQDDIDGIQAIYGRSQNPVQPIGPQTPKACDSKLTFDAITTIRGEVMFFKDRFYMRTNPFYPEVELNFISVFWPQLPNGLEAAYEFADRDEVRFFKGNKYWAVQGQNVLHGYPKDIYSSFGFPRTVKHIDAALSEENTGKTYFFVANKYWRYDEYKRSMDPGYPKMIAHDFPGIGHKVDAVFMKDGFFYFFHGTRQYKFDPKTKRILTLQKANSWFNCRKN
The data set can be described thus: Inhibition of MMP1.

The nature of data set [13]: Cmax in rat at 10 mg/kg, po. The settings on record: in vivo. Details: dose 10 mg/kg, route oral. Format: ADME, organism-based. In short, it runs like this: as §1
Data set [14] has as its target T2, Disintegrin and metalloproteinase domain-containing protein 10 (Homo sapiens) (UniProt O14672).
T2 sequence (whole entry): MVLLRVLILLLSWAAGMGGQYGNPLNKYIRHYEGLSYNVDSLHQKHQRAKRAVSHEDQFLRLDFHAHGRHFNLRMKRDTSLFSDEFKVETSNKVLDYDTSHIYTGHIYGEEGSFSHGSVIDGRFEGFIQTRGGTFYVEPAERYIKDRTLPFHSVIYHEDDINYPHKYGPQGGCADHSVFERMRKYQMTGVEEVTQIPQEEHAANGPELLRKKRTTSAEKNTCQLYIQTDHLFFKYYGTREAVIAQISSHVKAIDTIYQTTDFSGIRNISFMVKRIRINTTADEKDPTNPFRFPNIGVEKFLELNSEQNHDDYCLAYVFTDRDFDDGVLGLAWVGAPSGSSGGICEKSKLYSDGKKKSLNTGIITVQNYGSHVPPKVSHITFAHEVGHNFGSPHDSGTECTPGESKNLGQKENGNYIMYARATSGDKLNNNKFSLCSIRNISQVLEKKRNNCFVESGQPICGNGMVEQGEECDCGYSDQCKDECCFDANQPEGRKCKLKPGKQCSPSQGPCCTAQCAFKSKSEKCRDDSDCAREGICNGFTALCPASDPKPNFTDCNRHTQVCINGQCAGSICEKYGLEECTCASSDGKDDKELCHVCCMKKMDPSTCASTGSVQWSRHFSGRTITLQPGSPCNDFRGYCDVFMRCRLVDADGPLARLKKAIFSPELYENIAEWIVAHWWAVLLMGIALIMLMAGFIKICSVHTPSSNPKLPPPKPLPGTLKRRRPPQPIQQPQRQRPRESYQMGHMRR
The data set can be described thus: Inhibition of ADAM10.

For data set [15], the system named is Rattus norvegicus. Kind of data set: Volume of distribution at steady state in rat at 3 mg/kg, iv. Format: ADME, organism-based. On the set-up: dose 3 mg/kg, route intravenous. The settings on record: in vivo. In short, it runs like this: as §1
Data set [16] has as its target T3, Matrilysin (Homo sapiens) (UniProt P09237).
T3 sequence (whole entry): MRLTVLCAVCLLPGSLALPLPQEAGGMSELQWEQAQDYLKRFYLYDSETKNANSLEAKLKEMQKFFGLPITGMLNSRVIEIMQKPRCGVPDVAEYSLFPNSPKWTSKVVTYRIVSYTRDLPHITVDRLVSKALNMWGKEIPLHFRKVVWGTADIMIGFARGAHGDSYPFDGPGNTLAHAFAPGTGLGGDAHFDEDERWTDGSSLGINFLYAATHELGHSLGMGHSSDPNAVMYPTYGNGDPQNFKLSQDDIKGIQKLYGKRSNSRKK
Kind of data set: Inhibition of MMP7.

In data set [17] the target is 72 kDa type IV collagenase (Homo sapiens) (UniProt P08253). Kind of data set: Inhibition of MMP2.
Chain of 72 kDa type IV collagenase (Homo sapiens) (P08253 110-660 limits assumed): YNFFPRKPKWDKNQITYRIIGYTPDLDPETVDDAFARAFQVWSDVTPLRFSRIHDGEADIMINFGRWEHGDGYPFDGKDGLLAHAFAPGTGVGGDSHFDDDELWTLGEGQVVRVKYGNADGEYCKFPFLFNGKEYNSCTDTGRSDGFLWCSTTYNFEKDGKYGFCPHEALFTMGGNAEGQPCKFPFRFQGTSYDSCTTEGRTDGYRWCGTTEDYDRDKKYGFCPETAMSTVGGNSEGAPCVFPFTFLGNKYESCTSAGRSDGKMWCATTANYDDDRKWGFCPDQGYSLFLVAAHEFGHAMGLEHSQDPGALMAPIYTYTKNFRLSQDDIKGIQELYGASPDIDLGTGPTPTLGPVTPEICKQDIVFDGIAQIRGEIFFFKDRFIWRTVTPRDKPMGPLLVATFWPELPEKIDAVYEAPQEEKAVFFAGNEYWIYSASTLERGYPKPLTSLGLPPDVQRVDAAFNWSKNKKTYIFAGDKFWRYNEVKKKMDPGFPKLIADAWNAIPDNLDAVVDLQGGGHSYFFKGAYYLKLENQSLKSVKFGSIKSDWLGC

Chain of Matrix metalloproteinase-9 (Homo sapiens) (P14780 whole entry): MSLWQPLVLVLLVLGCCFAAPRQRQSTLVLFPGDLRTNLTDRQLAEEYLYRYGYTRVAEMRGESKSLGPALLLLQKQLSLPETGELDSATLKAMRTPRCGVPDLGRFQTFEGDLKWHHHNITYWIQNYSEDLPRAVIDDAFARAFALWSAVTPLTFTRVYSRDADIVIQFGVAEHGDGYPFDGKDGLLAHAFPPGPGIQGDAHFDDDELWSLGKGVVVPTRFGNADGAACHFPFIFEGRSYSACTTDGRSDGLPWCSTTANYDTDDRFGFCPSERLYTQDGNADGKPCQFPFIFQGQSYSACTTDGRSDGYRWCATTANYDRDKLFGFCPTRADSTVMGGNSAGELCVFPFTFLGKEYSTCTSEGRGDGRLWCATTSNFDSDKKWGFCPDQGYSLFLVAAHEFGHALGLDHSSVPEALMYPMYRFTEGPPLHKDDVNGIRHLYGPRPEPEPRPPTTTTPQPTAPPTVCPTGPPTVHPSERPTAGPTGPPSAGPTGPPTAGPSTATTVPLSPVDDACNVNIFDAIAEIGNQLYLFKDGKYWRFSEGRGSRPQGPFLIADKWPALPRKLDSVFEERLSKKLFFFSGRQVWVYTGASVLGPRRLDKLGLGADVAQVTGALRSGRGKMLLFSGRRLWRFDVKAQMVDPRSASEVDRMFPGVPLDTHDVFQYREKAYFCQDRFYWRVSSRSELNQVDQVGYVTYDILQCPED

Regarding `COc1ccc2c(c1)C(=O)N(C[C@@]1(c3ccc(-c4ccc(C(N)=O)cc4)cc3)NC(=O)NC1=O)C2`, in data set [1], the inhibition constant (Ki) worked out at 3 nM.

In the case of `COc1ccc2c(c1)C(=O)N(C[C@@]1(c3ccc(-c4cncnc4)cc3)NC(=O)NC1=O)C2`, the inhibition constant Ki in data set [1] was 0.9 nM.

With `COc1ccc2c(c1)C(=O)N(C[C@@]1(c3ccc(-c4cccnc4)cc3)NC(=O)NC1=O)C2`, the exposure (AUC) in the data set with Rattus norvegicus [2] is 19 µM·h; in data set [11], 9.1 µM·h. In the data set with Rattus norvegicus [3], this molecule returned a t1/2 of 4.3 h. The molecule also had a CL in the data set with Rattus norvegicus [4] of 103 mL/min/kg. This molecule also showed a bioavailability in data set [5] of 14.1%. In addition, the INH in data set [6] was 3.61 nM; in data set [7] it was 124 nM; in [8] it was 155 nM; in data set [10], 25 nM; in data set [12], 655 nM; in data set [14], 216 nM. In data set [16], the INH came out at 17.4 µM. Moreover, in data set [9], the Tmax amounted to 0.58 h. Moreover, the highest level in data set [13] (Cmax) was 2.96 µM. In addition, the distribution volume (Vdss) in the data set with Rattus norvegicus [15] was 0.3 L/kg.

`COc1ccc2c(c1)C(=O)N(C[C@@]1(c3ccc(-c4ccnc(N)c4)cc3)NC(=O)NC1=O)C2`: in [1], the Ki is 1.4 nM.

In the case of `COc1ccc2c(c1)C(=O)N(C[C@@]1(c3ccc(Oc4ccncc4)cc3)NC(=O)NC1=O)C2`, in data set [1], the Ki is 7 nM.

On to `COc1ccc2c(c1)C(=O)N(C[C@@]1(c3ccc(C4(C)NC(=O)NC4=O)cc3)NC(=O)NC1=O)C2` (stereo partly drawn), for which, in data set [1], the Ki came out at 2.6 nM.

In the case of `COc1ccc2c(c1)C(=O)N(C[C@@]1(c3ccc(-c4cnn(C)c4)cc3)NC(=O)NC1=O)C2`, the values for the area under the curve (AUC) (with Rattus norvegicus [2]; in [11]) were 36.2 µM·h and 22.2 µM·h, respectively. In addition, in the data set on Rattus norvegicus [3], the t1/2 was 4.4 h. In addition, the CL in the data set with Rattus norvegicus [4] amounted to 55 mL/min/kg. Also, the bioavailability in data set [5] is 18%. For the same molecule, the INH is 430 nM in data set [6]; 122 nM in data set [7]; 202 nM in data set [8]; 19 nM in data set [10]; 718 nM in data set [12]; 24 nM in [17]. The INH in [14] is 187 nM; in data set [16], greater than 40 µM. The Tmax in data set [9] amounted to 2 h. Also, the concentration in data set [13] peaked (Cmax) at 4.45 µM. In the data set on Rattus norvegicus [15], this molecule yielded a Vdss of 0.3 L/kg.

For the molecule `O=C1NC(=O)[C@](CN2Cc3ccc(F)cc3C2=O)(c2ccc(-c3ccc(F)cc3F)cc2)N1`, in data set [1], the inhibition constant (Ki) came out at 2 nM.

Consider `O=C1NC(=O)[C@](CN2Cc3ccc(F)cc3C2=O)(c2ccc(-c3ccc(C(F)(F)F)cc3)cc2)N1`, for which, in data set [1], the Ki worked out at 18 nM.

With `COc1ccc2c(c1)C(=O)N(C[C@@]1(c3ccc(-c4cccc(-c5csc(C)n5)c4)cc3)NC(=O)NC1=O)C2`, the Ki in data set [1] is 31 nM.

As for `O=C1NC(=O)[C@](CN2Cc3ccc(F)cc3C2=O)(c2ccc(-c3ccc(=O)[nH]c3)cc2)N1`, in data set [1], the Ki was 0.2 nM.

`COc1ccc2c(c1)C(=O)N(C[C@@]1(c3ccc(-c4ccncc4)cc3)NC(=O)NC1=O)C2`: the Ki in [1] came to 0.6 nM.

On to `COc1ccc2c(c1)C(=O)N(C[C@@]1(c3ccc(-c4cc(-c5ccccc5)no4)cc3)NC(=O)NC1=O)C2`, for which the Ki in data set [1] was found to be 28 nM.

Regarding `COc1ccc2c(c1)C(=O)N(C[C@@]1(c3ccc(Oc4ccc5cnccc5c4)cc3)NC(=O)NC1=O)C2`, in [1], the inhibitory constant (Ki) came out at 8 nM.

Regarding `COc1ccc2c(c1)C(=O)N(C[C@@]1(c3ccc(-c4ccnc(C)c4)cc3)NC(=O)NC1=O)C2`, the area under the curve (AUC) in the data set on Rattus norvegicus [2] turned out to be 21 µM·h; in data set [11], 13 µM·h. Besides, the t1/2 in the data set on Rattus norvegicus [3] came to 4.4 h. Besides, the CL in the data set on Rattus norvegicus [4] stood at 91.7 mL/min/kg. The bioavailability in data set [5] turned out to be 19%. Further, the INH in data set [6] amounted to 434 nM; in [7] it was 212 nM; in data set [8] it was 194 nM; in data set [10], 36 nM; in data set [12], 1740 nM; in [17] it was 86 nM. Moreover, the INH in data set [14] was 253 nM; in data set [16] it was 30 µM. The time of peak concentration (Tmax) in [9] came to 1.7 h. This molecule had a maximum concentration (Cmax) in data set [13] of 3.3 µM. Besides, in data set [1], the inhibitory constant (Ki) amounted to 0.5 nM. The Vdss in the data set with Rattus norvegicus [15] was 0.3 L/kg.

Consider `O=C1NC(=O)[C@](CN2Cc3ccc(F)cc3C2=O)(c2ccc(-c3c[nH]c(=O)c(Cl)c3)cc2)N1`, for which the Ki in [1] worked out at 0.1 nM.

Regarding `COc1ccc2c(c1)C(=O)N(C[C@@]1(c3ccc(-c4nccs4)cc3)NC(=O)NC1=O)C2`, the Ki in data set [1] was 0.6 nM.

In the case of `COC(=O)c1ccc(-c2ccc([C@]3(CN4Cc5ccc(OC)cc5C4=O)NC(=O)NC3=O)cc2)cc1`, the inhibition constant (Ki) in data set [1] is 9 nM.
